Published values pooled from the literature.
Protocols differ between the studies behind these lines.
Target: RAC-beta serine/threonine-protein kinase (AKT2, Homo sapiens, UniProt P31751)

The remaining binding of `c1cncc(-c2cccc(Nc3nccc(NC4CCCCC4)n3)c2)c1` is reported as 62% (binding; competition with immobilised ligand; 10 µM).
`CN(C)c1ncc(F)c(-c2cnn3ncccc23)n1` has a remaining binding of 100% (binding; 1 µM).
`O=C(c1ccc(Nc2ncc(Cl)c(-c3ccc(Cl)s3)n2)cc1)N1CCC(N2CCCC2)CC1` gave a remaining binding of 89% (binding; competition with immobilised ligand; 1 µM).
`C=CC(=O)N1CCC(C(=O)NCC(=O)N2CCN(c3nc(-c4cnc(N)nc4C(F)F)nc(N4CCOCC4)n3)CC2)CC1` gave a remaining binding of 100% (binding; competition with immobilised ligand; 1 µM).
`COc1ccc2c(O[C@@H]3C[C@H]4C(=O)N[C@]5(C(=O)O)CC5/C=C\CCCCC[C@H](NC(=O)OC5CCCC5)C(=O)N4C3)cc(-c3csc(NC(=O)C(C)C)n3)nc2c1C` (stereo partly drawn) has a remaining binding of 89% (cell-free assay; competition with immobilised ligand; 1 µM).
With `CN(C)c1nccc(-c2cnn3ncccc23)n1` the remaining binding was 100% (binding; 1 µM).
`Cc1nc(N2CC[C@@H](O)C2)ncc1-c1cc(C(F)(F)F)cc2[nH]ncc12` has a remaining binding of 87% (binding; competition with immobilised ligand; 1 µM).
The remaining binding of `CN(CCCC(F)(F)F)c1nccc(-c2cnn3ncccc23)n1` is reported as 75% (binding; 1 µM).
`C[C@@H]1CN(c2ccc3ncc(-c4ccc5[nH]nc(C6CC6)c5c4)n3n2)C[C@H](C)O1` has a remaining binding of 100% (binding; competition with immobilised ligand; 50 nM).
The remaining binding of `C[C@@H]1CCN(c2nccc(-c3cnn4ncccc34)n2)C1` is reported as 93% (binding; 1 µM).
The remaining binding of `CNC(=O)[C@@H]1CC[C@@H](n2c(-c3ccc4cnccc4c3)nc3ccc(C(=O)NCc4cccc(C(N)=O)c4)cc32)C1` is reported as 100% (binding; competition with immobilised ligand; 1 µM).
The remaining binding of `C[C@@H](c1ccc(-n2cnc3c(N)ncnc32)cc1)N1CCc2nn(C)c(Cc3ccccc3)c2C1=O` is reported as 99% (binding; competition with immobilised ligand; 0.1 µM).
For `N[C@H]1CCN(c2nccc(-c3cnn4ncccc34)n2)C1`, the remaining binding was 100% (binding; 1 µM).
`O=C(NCC1CCOCC1)c1n[nH]cc1NC(=O)c1c(F)cccc1F` gave a remaining binding of 100% (binding; competition with immobilised ligand; 1 µM).
`Cc1c[nH]c2nccc(Oc3c(F)cc(Nc4cc(Cl)nc(N)n4)cc3F)c12` has a remaining binding of 98% (cell-free assay; competition with immobilised ligand; 0.1 µM).
The remaining binding of `N#Cc1ccccc1CSc1nnc2c(n1)[nH]c1ccccc12` is reported as 93% (binding; competition with immobilised ligand; 10 µM).
For `CCCOc1ccc([C@H]2[C@H](C(=O)O)[C@@H](c3ccc4c(c3)OCO4)CN2CC(=O)Nc2c(CC)cccc2CC)cc1`, the remaining binding was 100% (cell-free assay; competition with immobilised ligand; 1 µM).
For `CN(C)c1nccc(-c2cnc3ncccn23)n1`, the remaining binding was 88% (binding; 1 µM).
`CN(C)c1ncnc(-c2ccc3nc(Nc4cc(CN5CCN(C(=O)CC(F)(F)F)CC5)ccn4)[nH]c3c2)c1Cl` has a remaining binding of 95% (cell-free assay; competition with immobilised ligand; 1 µM).
`O=C(NCCCN1CCOCC1)c1ccc(Nc2ncc(Cl)c(-c3ccc(Cl)s3)n2)cc1` has a remaining binding of 100% (binding; competition with immobilised ligand; 1 µM).
The remaining binding of `O=C(O)[C@H]1[C@H](Cn2nnc3ccccc3c2=O)CC[C@@H]1C(=O)c1ccc(OCCC2CCOCC2)cc1` is reported as 88% (cell-free assay; competition with immobilised ligand; 1 µM).
`Cc1cnn2ncc(-c3ccnc(N(C)C)n3)c2c1` gave a remaining binding of 100% (binding; 1 µM).
The remaining binding of `O=C(c1ccc(Nc2ncc(Cl)c(-c3cc4ccccc4s3)n2)cc1)N1CCC(N2CCCC2)CC1` is reported as 88% (binding; competition with immobilised ligand; 1 µM).
`Cc1c(NC(=O)c2cc(C(N)=O)nc3cc(F)ccc23)c(C(F)(F)F)nn1Cc1ccc(C#N)cc1` gave a remaining binding of 98% (cell-free assay; competition with immobilised ligand; 1 µM).
